The text below walks through data of ChEMBL document CHEMBL1133005, “Improving the oral bioavailability of the iron chelator HBED by breaking the symmetry of the intramolecular H-bond network” (J Med Chem, 2000).

What all share (type): physicochemical
Data set [1] in a line: Evaluated for ionization constant (pKa5) by titrations performed in the presence of MeOH at a dielectric constant of 49. Conditions: MeOH cosolvent; read-out: pKa5. The procedure, abridged:
(§1)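 Potentiometric pH titration. The electrode is calibrated with pH 7.00 phosphate buffer. A blank titration before each set standardizes the electrode by a nonlinear semiempirical equation, and readings are converted to the concentration scale pcH = −log[H+]. Runs use varying amounts of MeOH or EtOH cosolvent, and aqueous pKa values are extrapolated by the Yasuda–Shedlovsky method. Low pKa values (pH < 2) are determined by spectrophotometric titration.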

A short description of data set [2]: Evaluated for ionization constant (pKa5) by titrations performed in the presence of MeOH at a dielectric constant of 56. Conditions: MeOH cosolvent; read-out: pKa5. The method in brief:
as §1

A short description of data set [3]: Evaluated for ionization constant (pKa5) by titrations performed in the presence of MeOH at a dielectric constant of 62. Conditions: MeOH cosolvent; read-out: pKa5. The procedure, abridged: as §1
Data set [4] in a line: Evaluated for ionization constant (pKa3) by titrations performed in the absence of a cosolvent and at a dielectric constant of 78. Conditions: no cosolvent; read-out: pKa3.
The nature of data set [5]: Evaluated for ionization constant (pKa6) by titrations performed using the method of Yasuda and Shedlovsky. Conditions: read-out: pKa6. The procedure, abridged: as §1
The nature of data set [6]: Evaluated for ionization constant (pKa3) by titrations performed in the presence of MeOH at a dielectric constant of 49. Conditions: MeOH cosolvent; read-out: pKa3. The procedure, abridged:
(§2)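 pH-metric titration in mixed water/cosolvent media (MeOH or EtOH, depending on the ligand) at several cosolvent proportions, each proportion setting the dielectric constant. Electrode calibrated with pH 7.00 phosphate buffer and standardized after a blank titration by a nonlinear semiempirical fit. Readings were converted to pcH to give concentration-scale constants.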

The nature of data set [7]: Evaluated for ionization constant (pKa3) by titrations performed in the presence of MeOH at a dielectric constant of 56. Conditions: MeOH cosolvent; read-out: pKa3. The method in brief:
as §2

The nature of data set [8]: Evaluated for ionization constant (pKa3) by titrations performed in the presence of MeOH at a dielectric constant of 62. Conditions: MeOH cosolvent; read-out: pKa3. The method in brief: as §2
Data set [9] is described as follows: Evaluated for ionization constant (pKa3) by titrations performed using the method of Yasuda and Shedlovsky. Conditions: read-out: pKa3. The procedure, abridged:
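Aqueous constants were extrapolated by the Yasuda–Shedlovsky method from pH-metric titrations run at several MeOH or EtOH cosolvent levels. Electrode calibrated with pH 7.00 phosphate buffer and standardized after a blank titration. Values are expressed on the pcH (-log[H+]) concentration scale.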

A short description of data set [10]: Evaluated for ionization constant (pKa4) by titrations performed in the absence of a cosolvent and at a dielectric constant of 78. Conditions: no cosolvent; read-out: pKa4.
A short description of data set [11]: Evaluated for ionization constant (pKa4) by titrations performed in the presence of MeOH at a dielectric constant of 49. Conditions: MeOH cosolvent; read-out: pKa4. The procedure, abridged:
as §2

Data set [12] in a line: Evaluated for ionization constant (pKa4) by titrations performed in the presence of MeOH at a dielectric constant of 62. Conditions: MeOH cosolvent; read-out: pKa4. The procedure, abridged: as §2
Data set [13] can be described thus: Evaluated for ionization constant (pKa4) by titrations performed using the method of Yasuda and Shedlovsky. Conditions: read-out: pKa4. The method in brief:
as §1

Data set [14] can be described thus: Evaluated for ionization constant (pKa5) by titrations performed using the method of Yasuda and Shedlovsky. Conditions: read-out: pKa5. The procedure, abridged: as §1
The nature of data set [15]: Evaluated for ionization constant (pKa6) by titrations performed in the presence of MeOH at a dielectric constant of 56. Conditions: MeOH cosolvent, dielectric constant 56; read-out: pKa6. The procedure, abridged:
as §1

Data set [16] is described as follows: Evaluated for ionization constant (pKa6) by titrations performed in the presence of MeOH at a dielectric constant of 62. Conditions: MeOH cosolvent, dielectric constant 62; read-out: pKa6. The method in brief: as §1
A short description of data set [17]: Evaluated for ionization constant-1 (pKa1) by titrations performed in absence of a cosolvent at a dielectric constant of 78. Conditions: no cosolvent, dielectric constant 78; read-out: pKa1. The method in brief: as §1
The nature of data set [18]: Evaluated for ionization constant (pKa2) by titrations performed in the presence of MeOH at a dielectric constant of 56. Conditions: MeOH cosolvent, dielectric constant 56; read-out: pKa2. The procedure, abridged:
as §2

A short description of data set [19]: Evaluated for ionization constant (pKa2) by titrations performed in the absence of cosolvent and at a dielectric constant of 78. Conditions: no cosolvent, dielectric constant 78; read-out: pKa2.
Data set [20] is described as follows: Partition coefficient (logP) (chloroform). The procedure, abridged: (§3)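 Free-ligand partition coefficients are measured by the pH-metric technique. This uses two linked titrations: a normal aqueous titration, then a two-phase titration in the presence of the partition solvent.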
Data set [21] is described as follows: Partition coefficient (logP) (cyclohexane). The method in brief: as §3
Data set [22] is described as follows: Partition coefficient (logP). Conditions: octanol/water. The method in brief: as §3
Data set [23] can be described thus: Evaluated for ionization constant (pKa4) by titrations performed in the presence of MeOH at a dielectric constant of 56. Conditions: MeOH cosolvent, dielectric constant 56; read-out: pKa4. The procedure, abridged:
as §2

Data set [24] can be described thus: Evaluated for ionization constant (pKa6) by titrations performed in the presence of MeOH at a dielectric constant of 49. Conditions: MeOH cosolvent, dielectric constant 49; read-out: pKa6. The procedure, abridged: as §1
Data set [25] in a line: Evaluated for ionization constant (pKa3) by titrations performed in absence of cosolvent and at a dielectric constant of 78. Conditions: no cosolvent; read-out: pKa3.
Data set [26] is described as follows: Evaluated for ionization constant (pKa3) by titrations performed in the presence of EtOH at a dielectric constant of 63. Conditions: EtOH cosolvent; read-out: pKa3. The procedure, abridged:
as §2

Data set [27] can be described thus: Evaluated for ionization constant (pKa4) by titrations performed in absence of cosolvent and at a dielectric constant of 78. Conditions: no cosolvent; read-out: pKa4.
The nature of data set [28]: Evaluated for ionization constant (pKa4) by titrations performed in the presence of EtOH at a dielectric constant of 63. Conditions: EtOH cosolvent; read-out: pKa4. The procedure, abridged:
as §2

Data set [29] is described as follows: Evaluated for ionization constant (pKa5) by titrations performed in absence of cosolvent and at a dielectric constant of 78. Conditions: no cosolvent; read-out: pKa5. The method in brief: as §1
Data set [30] in a line: Evaluated for ionization constant (pKa2) by titrations performed in absence of cosolvent and at a dielectric constant of 78. Conditions: no cosolvent, dielectric constant 78; read-out: pKa2.
Data set [31] can be described thus: Evaluated for ionization constant (pKa2) by titrations performed in the presence of EtOH at a dielectric constant of 63. Conditions: EtOH cosolvent, dielectric constant 63; read-out: pKa2. The procedure, abridged:
as §2

Data set [32] in a line: Evaluated for ionization constant (pKa1) by titrations performed in absence of cosolvent and at a dielectric constant of 78. Conditions: no cosolvent, dielectric constant 78; read-out: pKa1.

SMILES strings stand for the structures.

In general, logP refers to the decadic logarithm of the partition coefficient of the neutral form, usually between octanol and water. A lower logP goes with lower lipophilicity. Turning to `O=C(O)CN(CCN(CC(=O)O)Cc1ccccc1O)Cc1ccccc1O`, the pKa in data set [1] is 2.72; in [2] it was 2.34; in [3], 2.25; in data set [4] it was 8.34; in data set [5], 0.92; in data set [6], 8.37. Moreover, the pKa in data set [7] turned out to be 8.36; in data set [8], 8.36; in [9] it was 8.36; in [10], 4.61; in [11], 4.71; in data set [12], 4.58. Further, the pKa in [13] was 4.58; in [14] it was 1.62; in data set [15], 1.11; in [16], 1.05; in data set [17] it was 12.9; in data set [18], 12.5. For the same compound, the pKa in data set [19] amounted to 11.1; in [23] it was 4.57; in data set [24] it was 1.18. Further, the logP was under -2 in [20], under -2 in data set [21] and 0.16 in [22].
For `CCOC(=O)CN(CCN(CC(=O)[O-])Cc1ccccc1O)Cc1ccccc1O.[Na+]`, the pKa in data set [25] stood at 7.64; in data set [26] it was 7.5; in data set [27] it was 2.91; in [28] it was 2.75; in [29] it was 0.9; in data set [30], 10.9. Besides, the pKa turned out to be 11.4 in [31] and 12.3 in data set [32]. Besides, the figures for the logP in data set [20], in data set [21] and in [22] were 0.18, -1.3 and 1.15, respectively.
